Laboratory results reported in ChEMBL document CHEMBL4354804, “Discovery of a New Isoxazole-3-hydroxamate-Based Histone Deacetylase 6 Inhibitor SS-208 with Antitumor Activity in Syngeneic Melanoma Mouse Models” (J Med Chem, 2019).
Active and inactive are the calls of the source. No cut-off for these calls is given here.

Experiments:
[1] = Induction of apoptosis in mouse SM1 cells at 0.1 to 25 uM by caspase3/7 reagent based luminescence assay; format: cell-based
Method in brief: (§1)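 SM1 cells treated with HDAC inhibitors, with pan-HDACi and assay controls on every plate. ApoTox-Glo triplex readout: viability fluorescence 400Ex/505Em, cytotoxicity fluorescence 485Ex/520Em, then caspase 3/7 reagent read by luminescence for apoptosis.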

[2] = Half life in human hepatocytes; format: ADME, cell-based, Hepatocyte
Method in brief: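 Half-life in minutes measured in mouse and human hepatocytes.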

Mus musculus [3] = assay: Antitumor immunity against mouse SM1 cells implanted in flank of immunocompetent C57BL/6 mouse assessed as increase in antitumor M1 macrophages at 25 mg/kg, ip administered 1 week post-implantation by flow cytometry; format: functional, organism-based
[4] = molecular target: Voltage-gated inwardly rectifying potassium channel KCNH2 (Homo sapiens, UniProt Q12809); assay: Inhibition of human ERG expressed in HEK293 cells by manual-patch clamp assay; format: cell-based
Sequence of Voltage-gated inwardly rectifying potassium channel KCNH2 (Q12809 whole entry): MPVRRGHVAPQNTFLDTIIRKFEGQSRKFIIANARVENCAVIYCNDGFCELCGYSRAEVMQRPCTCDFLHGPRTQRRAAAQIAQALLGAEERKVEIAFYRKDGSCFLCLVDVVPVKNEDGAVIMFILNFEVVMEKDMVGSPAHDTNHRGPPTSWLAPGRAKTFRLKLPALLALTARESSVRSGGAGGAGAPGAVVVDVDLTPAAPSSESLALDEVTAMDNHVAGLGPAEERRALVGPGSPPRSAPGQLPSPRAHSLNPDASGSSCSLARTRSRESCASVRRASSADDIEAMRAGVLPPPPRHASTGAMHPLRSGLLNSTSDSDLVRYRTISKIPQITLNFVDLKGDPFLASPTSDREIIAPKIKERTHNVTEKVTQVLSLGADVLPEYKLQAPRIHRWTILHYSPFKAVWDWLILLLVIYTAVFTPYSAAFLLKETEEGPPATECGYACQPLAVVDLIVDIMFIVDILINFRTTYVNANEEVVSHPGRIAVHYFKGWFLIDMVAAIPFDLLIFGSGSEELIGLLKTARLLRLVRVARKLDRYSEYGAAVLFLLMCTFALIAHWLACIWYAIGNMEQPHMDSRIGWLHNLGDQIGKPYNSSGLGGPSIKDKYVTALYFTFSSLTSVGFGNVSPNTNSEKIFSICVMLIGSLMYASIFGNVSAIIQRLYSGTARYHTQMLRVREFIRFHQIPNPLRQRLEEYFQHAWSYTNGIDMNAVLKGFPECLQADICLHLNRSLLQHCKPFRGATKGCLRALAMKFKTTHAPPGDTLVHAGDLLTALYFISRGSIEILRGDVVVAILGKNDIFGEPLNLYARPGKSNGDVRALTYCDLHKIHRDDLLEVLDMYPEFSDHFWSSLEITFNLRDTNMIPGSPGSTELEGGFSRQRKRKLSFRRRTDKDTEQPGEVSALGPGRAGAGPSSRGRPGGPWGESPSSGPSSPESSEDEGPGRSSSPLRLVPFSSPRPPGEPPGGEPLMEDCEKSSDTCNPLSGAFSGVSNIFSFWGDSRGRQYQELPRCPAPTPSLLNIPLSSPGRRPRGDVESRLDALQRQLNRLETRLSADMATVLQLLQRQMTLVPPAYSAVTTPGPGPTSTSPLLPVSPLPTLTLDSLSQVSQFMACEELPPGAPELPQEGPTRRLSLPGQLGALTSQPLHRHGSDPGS

[5] = molecular target: T1, Protein deacetylase HDAC6 (Mus musculus) (UniProt Q9Z2V5); assay: Inhibition of HDAC6 in mouse SM1 cells assessed as increase in acetylated alpha-tubulin level at 5 to 10 uM after 24 hrs by Western blot analysis; format: cell-based
T1 sequence (whole entry): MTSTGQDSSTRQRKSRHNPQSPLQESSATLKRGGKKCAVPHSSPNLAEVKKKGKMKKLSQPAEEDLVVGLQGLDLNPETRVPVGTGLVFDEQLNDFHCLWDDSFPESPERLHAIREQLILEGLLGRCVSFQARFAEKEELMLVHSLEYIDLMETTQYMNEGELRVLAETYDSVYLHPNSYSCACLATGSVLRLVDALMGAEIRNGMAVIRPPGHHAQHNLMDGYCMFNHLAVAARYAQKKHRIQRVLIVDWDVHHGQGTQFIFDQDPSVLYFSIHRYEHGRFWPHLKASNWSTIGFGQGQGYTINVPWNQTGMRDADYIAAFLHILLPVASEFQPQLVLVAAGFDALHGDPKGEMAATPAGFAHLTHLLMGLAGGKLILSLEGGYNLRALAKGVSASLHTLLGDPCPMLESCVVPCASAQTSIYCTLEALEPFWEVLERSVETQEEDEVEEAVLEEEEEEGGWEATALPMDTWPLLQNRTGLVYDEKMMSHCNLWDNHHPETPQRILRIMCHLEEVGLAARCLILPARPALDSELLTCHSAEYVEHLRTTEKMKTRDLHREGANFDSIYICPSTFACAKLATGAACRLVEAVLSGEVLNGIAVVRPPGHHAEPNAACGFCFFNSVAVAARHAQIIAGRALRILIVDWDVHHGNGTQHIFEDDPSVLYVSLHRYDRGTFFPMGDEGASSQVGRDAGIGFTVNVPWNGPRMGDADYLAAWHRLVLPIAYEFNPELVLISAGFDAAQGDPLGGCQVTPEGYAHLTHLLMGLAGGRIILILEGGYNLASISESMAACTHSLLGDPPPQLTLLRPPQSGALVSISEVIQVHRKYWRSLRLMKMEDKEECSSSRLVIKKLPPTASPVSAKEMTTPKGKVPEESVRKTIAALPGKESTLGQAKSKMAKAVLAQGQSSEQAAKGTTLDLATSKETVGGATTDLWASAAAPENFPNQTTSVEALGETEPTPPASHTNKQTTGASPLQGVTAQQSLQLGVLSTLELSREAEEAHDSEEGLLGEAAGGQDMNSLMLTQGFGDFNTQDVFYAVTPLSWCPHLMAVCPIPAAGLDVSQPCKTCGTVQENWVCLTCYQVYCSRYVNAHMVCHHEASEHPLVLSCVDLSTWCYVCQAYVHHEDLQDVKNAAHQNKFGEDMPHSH

[6] = Half life in human liver microsomes in presence of NADPH; format: ADME, Microsome
Method in brief: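 Liver microsomal stability in mouse and human microsomes with NADPH; half-life in minutes.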

Mus musculus [7] = assay: Antitumor activity against mouse SM1 cells implanted in flank of immunocompetent C57BL/6 mouse assessed as reduction in tumor growth at 25 mg/kg, ip administered 1 week post-implantation measured for 18 days; format: functional, organism-based
Method in brief: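 SM1 cells passaged in vivo mouse to mouse at least five times; 1.0 × 10^6 cells in 100 µL PBS injected subcutaneously into female C57BL/6 mice 4-6 weeks old, 10 per group. Treatment ip 25 mg/kg or 100 µL PBS vehicle, five days a week until control tumors reached maximum size. Tumor volume from calipers as L × W2/2.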

[8] = Mutagenicity in Salmonella typhimurium TA1537 assessed as induction of >= 3 fold increase in revertant colonies at 1.5 to 1000 ug/well in absence of S9 fraction by Ames test; format: toxicity; details: salmonella enterica subsp. enterica serovar typhimurium
Method in brief: (§2)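 Ames test with S. typhimurium TA98 and TA1537, with and without S9 mix. A positive call required a ≥ 2-fold (TA98) or ≥ 3-fold (TA1537) rise in mean revertant colonies over the concurrent negative/solvent control.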

[9] = Mutagenicity in Salmonella typhimurium TA1537 assessed as induction of >= 3 fold increase in revertant colonies at 1.5 to 1000 ug/well in presence of S9 fraction by Ames test; format: toxicity, subcellular; details: salmonella enterica subsp. enterica serovar typhimurium; method in brief: as §2
[10] = Effect on cell viability in mouse SM1 cells up to 10 uM by ApoTox-Glo triplex assay; format: cell-based; method in brief: as §1
[11] = Mutagenicity in Salmonella typhimurium TA98 assessed as induction of >= 2 fold increase in revertant colonies at 1.5 to 1000 ug/well in absence of S9 fraction by Ames test; format: toxicity; details: salmonella enterica subsp. enterica serovar typhimurium; method in brief: as §2
[12] = Cytotoxicity against mouse SM1 cells at 0.1 to 25 uM by ApoTox-Glo triplex assay; format: cell-based; method in brief: as §1
Mus musculus [13] = assay: Antitumor immunity against mouse SM1 cells implanted in flank of immunocompetent C57BL/6 mouse assessed as infiltration of intratumoral CD8+ cells at 25 mg/kg, ip administered 1 week post-implantation by flow cytometry; format: functional, organism-based
[14] = Mutagenicity in Salmonella typhimurium TA98 assessed as induction of >= 2 fold increase in revertant colonies at 1.5 to 1000 ug/well in presence of S9 fraction by Ames test; format: toxicity, subcellular; details: salmonella enterica subsp. enterica serovar typhimurium; method in brief: as §2
Mus musculus [15] = assay: Antitumor immunity against mouse SM1 cells implanted in flank of immunocompetent C57BL/6 mouse assessed as infiltration of intratumoral CD4+ cells at 25 mg/kg, ip administered 1 week post-implantation by flow cytometry; format: functional, organism-based
PC-3 = assay: Induction of cell death in human PC3 cells at 0.1 to 25 uM; format: cell-based; details: pc-3, 25 µM
5637 = assay: Induction of cell death in human 5637 cells at 0.1 to 25 uM; format: cell-based; details: human, 5637, 25 µM
Mus musculus [16] = assay: Antitumor immunity against mouse SM1 cells implanted in flank of immunocompetent C57BL/6 mouse assessed as increase in ratio of M1/M2 macrophages at 25 mg/kg, ip administered 1 week post-implantation by flow cytometry; format: functional, organism-based
Mus musculus [17] = assay: Antitumor immunity against mouse SM1 cells implanted in flank of immunocompetent C57BL/6 mouse assessed as increase in infiltration of NKT cells at 25 mg/kg, ip administered 1 week post-implantation by flow cytometry; format: functional, organism-based

half-life [2]: 108 min
inhibition [5]: Active
half-life [6]: 135 min
SMILES: O=C(NCCc1cc(C(=O)NO)no1)c1ccc(Cl)c(Cl)c1
Activity [1]: Non-Toxic
Activity (Mus musculus [3]): Active
IC50 [4]: > 30 µM
inhibition (Mus musculus [7]): Active
Activity [8]: Non-Toxic
Activity [9]: Non-Toxic
Activity [10]: Non-Toxic
Activity [11]: Non-Toxic
Activity [12]: Non-Toxic
Activity (Mus musculus [13]): Active
Activity [14]: Non-Toxic
Activity (Mus musculus [15]): inactive
Activity (PC-3): Non-Toxic
Activity 5637: Non-Toxic
Activity (Mus musculus [16]): Active
Activity (Mus musculus [17]): Active
